Shown are actives, neighbours in structure and some others; about 11% of the full set was active somewhere.
Diaph inh CS: counter-screen for diaphorase-based assays: diaphorase inhibitors and chemical oxidizers | diaphorase resazurin-to-resorufin fluorescence, NADH, 16 min; bacterial (C. kluyveri) enzyme, not human | actives 0.69% (n = 190,000) | AID 1217 | inhibition, % at 20 µM;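 active = primary screen inhibition at 20 µM above a set limit, cut at about 50% in these data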
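controls = No-NADH positive control and DMSO neutral control | system = Clostridium kluyveri diaphorase enzyme | timing = reaction incubation of 16 min at room temperature | signal = resorufin fluorescence 544/590 nm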
G6PDH counter: counter-screen for G6PDH assay hits: L. mesenteroides G6PDH inhibition; actives 0.12% (n = 200,000); Purified L. mesenteroides G6PDH, diaphorase/resazurin coupled fluorescence, 45 min; inhibition, % at 5 µM
Lmaj promast: Leishmania major promastigote growth inhibition; Leishmania major promastigotes, resazurin fluorescence viability; inhibition, % at 10 µM; actives 9% (n = 200,000); AID 1063;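 note: promastigotes grown with compound for 44 hours at 28 °C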
Diaphorase act: counter-screen for diaphorase-based assays: diaphorase activators and chemical reducers | Diaphorase/resazurin coupled assay, resorufin fluorescence, 16 min; hits give high values; 1 = vehicle wells, 0 = NADH-free wells | activation factor at 20 µM | actives 0.005% (n = 190,000);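 active = diaphorase activity raised at least twofold by the compound at 20 µM; inactive = activation factor below 2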
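Test system: Clostridium kluyveri diaphorase, purified enzyme. Buffer or medium: 50 mM HEPES pH 7.4 buffer plus MgCl2 and Tween 20. Also added: 0.114 mM NADH and 0.1 mM resazurin, final amounts. Dosing: compound 20 µM once, DMSO 1%. Schedule: 16 min enzyme reaction, ambient temperature. Detection: fluorescence of resorufin, 544 nm excitation, 590 nm emission.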
WT yeast gro inh: growth inhibition of WT yeast, mitochondrial fusion screen; mitochondrial fusion phenotypic screen, WT strain; inhibition, % at 10 µM; actives 2.1% (n = 190,000); AID 1362; in the data active = inhibition above about 58%; tested in S. cerevisiae
Large screens that a line does not name were inactive. Cut-off read from the data, not from the text of the source, unless noted: active = inhibition above about 50%; inactive = the rest.

O=C(CSc1nnc(-c2ccc(F)cc2)c2ccccc12)Nc1ccccc1Cl	none
COCC(C)NC(=O)c1ccc(N(C)C)cc1 (centres undefined)	none
O=C(c1cc(-c2ccncc2)nc2ccc(Br)cc12)N1CCN(Cc2ccc3c(c2)OCO3)CC1	none
Cc1ccc(S(=O)(=O)c2c(C)nn(C(C)(C)C)c2OC(=O)CC(C)C)cc1	WT yeast gro inh 70
O=C(CN1CCOCC1)N(c1ccccc1)c1ccc2ccccc2c1	none
CCN1CCN(CCNC(=O)C2CCCN(Cc3nc(-c4cccc(Cl)c4)oc3C)C2)CC1 (centres undefined)	Lmaj promast 94.1
COc1cc(-c2nc(-c3ccc4c(c3)-c3ccccc3S4(=O)=O)c(-c3ccccc3)[nH]2)cc(OC)c1O	Lmaj promast 91
O=c1c2c3c(sc2n2cnnc2n1Cc1ccccc1)CN(Cc1ccccc1)CC3	Lmaj promast 100 (no result: WT yeast gro inh)
Cc1ccc(NC(=O)[C@@H]2CCCN2S(=O)(=O)c2ccccc2C(F)(F)F)cc1S(=O)(=O)N1CCOCC1	Lmaj promast 98
CCn1nnnc1SCC(=O)c1cc(OC)ccc1OC	none
COC(=O)C(NC(C)=O)(Nc1nc2c(C)cc(C)cc2s1)C(F)(F)F (centres undefined)	none
COc1ccc(CN2CCN(c3cccc(C)c3C)CC2)cc1OC	Lmaj promast 81
Cc1cc(F)ccc1N1CCC(N2CCN(CCC(C)C)C(CCO)C2)CC1 (centres undefined)	Lmaj promast 95
Cc1ccc(NC(=O)c2cc(C(=O)c3cc(Cl)ccc3O)cn(-c3ccc(C)cc3)c2=O)cc1	Lmaj promast 99.1
CCOC(=O)c1ccc(N2C(=O)C3C(/C=C/c4ccccc4)OC4(C(=O)c5ccccc5C4=O)C3C2=O)cc1 (centres undefined)	none
Cc1nn(-c2ccccc2)c2sc(C(=O)C(C#N)c3ccccn3)cc12 (centres undefined)	none (no result: Lmaj promast, WT yeast gro inh)
O=C(O)c1ccc(-n2cc(-c3cc4ccccc4oc3=O)[nH]c2=S)cc1	none
CC1(C)OC(=O)C(=NNc2ccc(Cl)cc2)C(=O)O1	none
C/C(=N\NC(=O)C(c1ccccc1)c1ccccc1)c1ccccn1	Lmaj promast 100
CCOCCCn1c(=S)[nH]c2cc3c(cc2c1=O)OCO3	none
O=C(CNc1cc(S(=O)(=O)N2CCCC2)ccc1OCC(F)(F)F)Nc1cc(Cl)cc(Cl)c1	none
CC1(C)CC(=O)C2=C(C1)N(CCN1CCOCC1)C1=C(C(=O)CC(C)(C)C1)C2c1cccc(Cl)c1	Lmaj promast 61
CCOc1cc(CNC2CCCC2)cc(Cl)c1OCc1ccccc1	Lmaj promast 96.9
CC1CC1c1ccc(/C=C(\C#N)C(=O)Nc2cccc(Cl)c2Cl)o1 (centres undefined)	none
CCCN(CCC)CCNC(=O)C1CCN(Cc2nc(-c3ccc(Cl)cc3)oc2C)CC1	Lmaj promast 97.8
COc1ccccc1/C=C/C=N/n1c(C)nnc1C	none
Cc1ccccc1Nc1nc(N)nc(CN2C(=O)NC3(CCCCC3C)C2=O)n1 (centres undefined)	none
Cc1ccc(CNC(=O)/C=C/c2ccc(S(=O)(=O)NCc3ccco3)cc2)cc1	Lmaj promast 78.0
CC(=O)Nc1ccc(/C=N/Nc2nc3ccccc3[nH]2)cc1	Lmaj promast 99.7
O=S(=O)(c1ccccc1)c1cnc(-c2cccnc2)nc1-c1ccc(Cl)cc1Cl	WT yeast gro inh 67
Nc1nc2ccccc2n1/N=C/c1ccc([N+](=O)[O-])s1	Lmaj promast 100
O=C(CC(Nc1ccc(F)cc1)C(=O)O)c1ccccc1 (centres undefined)	Lmaj promast 61
CC(Oc1ccc(Cl)cc1Cl)C(=O)NCCC1=CCCCC1 (centres undefined)	none
O=C(NNC(=S)NC(=O)c1ccco1)c1ccc(NC(=O)c2ccccc2)cc1	Lmaj promast 95.6
Cc1ccc(NC(=O)c2ccccc2)cc1OC(=O)c1ccccc1	none
CCOC(=O)CN1C(=O)C(O)(C2CCc3ccccc3C2=O)c2ccccc21 (centres undefined)	none
COc1ccc(/C=N/Nc2cc(OC)ncn2)cc1	none
Cc1ccc(-c2nnc3n2CCCCC3)cc1	WT yeast gro inh 74
CC(C)Oc1ccc(CC2CCC(=O)N(C)C2=O)cc1 (centres undefined)	none
CC1=C(CC/C(C)=N/NC(N)=S)C(C)(C)CCC1	Lmaj promast 100.0
Cc1c(C(=O)NCC2COc3ccccc3O2)oc2ccc(S(=O)(=O)N(C)C3CCCCC3)cc12 (centres undefined)	Lmaj promast 53

Bioassay records deposited in PubChem by several laboratories.
